Source: PubChem BioAssay (several laboratories)
IDE act: IDE (human) activation, cell-based; AID 493087; activation, % at 5.96 µM; HEK cells, FAbeta-B cleavage, fluorescence polarization; 0% vehicle, 100% cell-free pure enzyme wells; P14735; 340,000 tested, 0.073% active;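 active = activation above the mean of all tested compounds plus 3 SD, set per screening campaign, cut at about 17% in these data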
TbMetRS inhib: blocks T. brucei methionyl-tRNA synthetase activity. 360,000 tested, 0.4% active. purified T. brucei MetRS, ATP depletion, Kinase-Glo luminescence. inhibition, % at 11.9 µM;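 active = inhibition above a per-plate cutoff of the control wells' mean inhibition plus 3 SD, cut at about 5.5% in these data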;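 note: 0% = DMSO wells median and 100% = median of wells with control inhibitor compound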
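Assay system: T. brucei methionyl-tRNA synthetase, purified | Medium: HEPES buffer with MgCl2, KCl, DTT, spermine, BSA, pyrophosphatase | Compound: 11.9 µM single point | Incubation: 15 min enzyme-compound preincubation, 2 h reaction, 10 min detection, 25 °C | Measured by: Kinase-Glo luciferase luminescence reporting remaining unconsumed ATP | Measure: % inhibition normalized to control-well medians | Replication: Singlicate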
IDE cell inh: cellular human IDE inhibition | 320,000 tested, 0.41% active | HEK cells, FAbetaB cleavage, fluorescence polarization | inhibition, % at 5.59 µM;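 active = percent inhibition above the average of all tested compounds plus 3 SD, set per screening campaign, cut at about 16% in these data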;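 note: IDE supplied by intact live HEK cells; FP after avidin binding of uncleaved biotin substrate so inhibition keeps polarization high; 0% = DMSO wells and 100% = 60 µM reference IDE inhibitor Ii1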
CSN inh: inhibitors of human CSN-mediated cullin deneddylation; Purified CSN, SCF-Nedd8-OG deneddylation, fluorescence polarization; inhibition, % at 12.5 µM; 360,000 tested, 0.38% active; AID 651999;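 active = pattern-corrected inhibition above about 35%, with an unprinted fluorescence ratio check between 0.5 and 1.5, limit read from the data, passing the limit was not always enough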;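 note: 0% = enzyme with substrate and 100% = substrate without enzyme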
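Assay system: purified human Csn5 enzyme expressed in HEK293T cells; measure: % inhibition; also added: SCFSkp2-Nedd8OG substrate at 10 nM final; technique: fluorescence polarization; times: reaction 90 min, room temperature; medium: Tris buffer pH 7.5, NaCl, DTT, Tween-20, trehalose, ovalbumin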
HNF4A DNA FP: change in binding of human HNF4 alpha to DNA. 360,000 tested, 0.3% active. activity change, % at 10 µM. AID 1224865. HNF4a-FITC DNA binding, fluorescence polarization, 1 h; in the data active = activity change above about 30%, passing the limit was not always enough
Target sequence (P41235 whole entry, looked up): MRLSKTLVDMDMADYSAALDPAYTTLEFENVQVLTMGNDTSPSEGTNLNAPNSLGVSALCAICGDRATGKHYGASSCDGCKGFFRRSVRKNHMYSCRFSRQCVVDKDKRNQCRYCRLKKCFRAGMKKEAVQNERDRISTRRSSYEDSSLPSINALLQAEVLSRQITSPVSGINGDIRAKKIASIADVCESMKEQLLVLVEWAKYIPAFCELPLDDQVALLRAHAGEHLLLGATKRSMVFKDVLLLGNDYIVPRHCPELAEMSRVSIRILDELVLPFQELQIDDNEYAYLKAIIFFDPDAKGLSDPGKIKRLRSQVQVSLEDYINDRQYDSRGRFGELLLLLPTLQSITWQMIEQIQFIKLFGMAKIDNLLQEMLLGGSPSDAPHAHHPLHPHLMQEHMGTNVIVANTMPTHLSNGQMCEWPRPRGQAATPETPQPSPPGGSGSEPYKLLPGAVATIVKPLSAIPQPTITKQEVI
TPT1 inh: blocks Candida albicans tRNA 2'-phosphotransferase; recombinant caTPT1, FP RNA substrate dephosphorylation; inhibition, % at 5 µM; 300,000 tested, 0.81% active; AID 1962;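 active = inhibition above the mean of all tested compounds plus 3 SD, set per screening campaign, cut at about 24% in these data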;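 note: plate controls were DMSO alone for no effect and ferristatin control at 100 nM for full effect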
caTPT1 confirm: confirmation of Candida albicans TPT1 inhibitors | shares compounds with TPT1 inh | recombinant caTPT1, fluorescence polarization, RNase T1 coupled | inhibition, % at 5 µM | 2,400 tested, 74% active;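 active = inhibition above the primary screen limit, the mean inhibition of all tested compounds plus 3 SD, cut at about 25% in these data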
RNase T1 counter: blocks Aspergillus oryzae RNase T1, a TPT1 counter-screen; inhibition, % at 5 µM; 2,400 tested, 83% active; shares compounds with TPT1 inh; RNase T1 cleavage, fluorescence polarization, 1536-well;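 active = inhibition above the solvent-only control well mean plus 3 SD, limit set per screening run, cut at about 23% in these data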;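 note: plate controls were DMSO wells with enzyme for no effect and wells without RNase T1 for full effect; inhibitors block cleavage so intact labeled substrate keeps polarization high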
Target sequence (P00651 whole entry, looked up): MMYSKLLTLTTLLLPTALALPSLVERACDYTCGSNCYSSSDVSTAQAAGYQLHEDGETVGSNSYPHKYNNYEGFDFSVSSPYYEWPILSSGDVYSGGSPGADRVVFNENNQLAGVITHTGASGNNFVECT
* = called active by the depositor; nt = no result shown. Hits are enriched below; roughly 1.7% of the tested compounds scored in any of these assays.

SMILES | IDE act | TbMetRS inhib | IDE cell inh | CSN inh | HNF4A DNA FP | TPT1 inh | caTPT1 confirm | RNase T1 counter
Cc1ccccc1N=Cc1cc2c(cc1O)OC(N)=C(C#N)C2c1ccccc1 (stereo not given) | -5 | -2 | 12 | 13 | 35 | 53* | 73* | 82*
N#CC1=C(N)SC(N)=C(C#N)C1Cc1ccccc1 | -7 | 0 | 12 | 51 | 114 | 63* | 50* | 59*
O=[N+]([O-])c1ccc(N2CCCCC2)cc1N1CCOCC1 | 0 | 0 | -2 | 4 | 3 | 25* | 9 | 12
CCc1nnc(NS(=O)(=O)c2ccc(N/C=C(\C=O)c3nc4cc(Cl)ccc4o3)cc2)s1 | 4 | 0 | -3 | 8 | 3 | 80* | 11 | 17
COc1cc(/C=C/C(=O)c2c(O)cc(C)oc2=O)cc(OC)c1O | -13 | -2 | 13 | 4 | 0 | 37* | 8 | 17
CC1=[N+](C)N(c2ccccc2)C(=O)C1N=Cc1c(Cl)cccc1Cl (stereo not given) | 4 | 0 | -6 | -1 | 1 | 133* | 7 | 11
Cc1ccc(NC(=O)NNS(=O)(=O)c2ccc(Br)cc2)cc1 | 4 | 1 | 3 | 0 | -2 | -3 | nt | nt
COc1cc2c(cc1OC)-c1cc(OCCN3CCOCC3)nc(=O)n1CC2 | 1 | 0 | -1 | 12 | 3 | 25* | 32* | 44*
O=c1oc2ccccc2nc1/C=C(O)/C=C\c1ccccc1 | 3 | -1 | 6 | 2 | 6 | 27* | 17 | 28*
Cc1ccc2[nH]c3nc(SCC#N)nnc3c2c1 | 6 | 2 | 0 | -2 | 2 | -6 | nt | nt
Cc1cc(NC2C3CC4CC(C3)CC2C4)n2ncnc2n1 (stereo not given) | -3 | 0 | 2 | 5 | 0 | 101* | 1 | 2
Nc1nc(Cl)cc(N2CCCC2)n1 | 3 | 0 | 11 | -2 | -4 | -2 | nt | nt
CC(=O)c1sc2nc(-c3cccs3)ccc2c1N | -4 | 0 | 6 | 7 | 6 | 13 | nt | nt
Cc1ccc(N=Cc2sc(O)c3ccccc23)c(C)c1 | -8 | 0 | 6 | -46 | 153 | 117* | 80* | 94*
CCn1c(-c2cc(-c3cc(OC)ccc3OC)nc3ccccc23)n[nH]c1=S | -7 | 0 | 7 | -1 | 1 | -3 | nt | nt
O=C(Nc1cccc2nsnc12)c1ccc(-c2cccc(Cl)c2)o1 | 1 | 0 | -3 | 21 | 27 | 31* | 30* | 38*
O=C(COC(=O)CNC(=O)c1ccccc1F)Nc1ccc2c(c1)OCCO2 | 3 | 0 | -3 | -3 | 4 | 55* | 4 | 6
COC(=O)[C@@]1(Cc2ccc(F)cc2)[C@H]2c3cc(C(=O)N(C)C)n(Cc4ccc(OC(F)(F)F)cc4)c3C[C@H]2CN1C(=O)c1ccccc1 | nt | nt | -2 | nt | nt | -1 | nt | nt
CCOC(=O)C1(C)CCN1C(=O)c1cncc(Br)c1 (stereo not given) | nt | 0 | nt | -4 | -1 | nt | nt | nt
C(=N\Nc1nc2ccccc2[nH]1)/c1ccc2c(c1)OCO2 | -5 | 4 | nt | 10 | 0 | nt | nt | nt
Fc1ccc(-n2nnnc2-c2cnc(-c3cccs3)nc2C(F)(F)F)cc1 | -4 | -1 | 1 | -6 | 3 | 6 | nt | nt
O=c1oc2ccccc2nc1/C=C(O)/C=C/c1ccc(F)cc1 | -5 | 1 | 0 | 2 | 3 | 3 | nt | nt
Cc1ccc(C2C(C#N)=C(N)SC(N)=C2C#N)o1 | nt | nt | 14 | nt | nt | 66* | 34* | 46*
O=C(/C=C/[C@H]1O[C@@H](n2ccc(=O)[nH]c2=O)[C@H](O)[C@@H]1O)NCCN1CCOCC1 | nt | 0 | nt | 5 | 3 | nt | nt | nt
COc1ccccc1N1C(=O)C2C(C(=O)c3ccccc3)=NN(c3ccccc3)C2C1=O (stereo not given) | -28 | 0 | 16 | 4 | -3 | 23 | nt | nt
SMILES | IDE act | TbMetRS inhib | IDE cell inh | CSN inh | HNF4A DNA FP | TPT1 inh | caTPT1 confirm | RNase T1 counter
C=CCNc1nc(N)c([N+](=O)[O-])c(Nc2cccc(Cl)c2)n1 | 2 | -1 | 3 | 1 | 1 | 36* | 3 | 5
COc1ccccc1Cc1c(-c2ccc(C#N)cc2)nc2ccc(C)cn12 | nt | 0 | nt | 0 | 5 | nt | nt | nt
CNC(=O)c1c(NC(=O)c2ccc(S(=O)(=O)N3CCCCC3)cc2)sc2c1CCN(C(C)C)C2 | 0 | -1 | 3 | 11 | 14 | 29* | 30* | 39*
CCC(=O)N(C)C[C@H]1Oc2ncc(C#Cc3ccncc3)cc2C(=O)N([C@@H](C)CO)C[C@@H]1C | nt | 0 | nt | -4 | 2 | nt | nt | nt
CC(C)(C)NS(=O)(=O)c1cc(C(=O)Nc2sccc2C#N)ccc1Cl | -3 | 0 | 12 | 31 | 28 | 36* | 32* | 43*
COc1ccc2nc(Nc3nc(C)c(CCC(C)C)c(=O)[nH]3)nc(C)c2c1 | 4 | -1 | 7 | 2 | 4 | 25* | 3 | 7
S=c1ncc2[nH]c(=S)[nH]c2[nH]1 | -12 | 0 | nt | -4 | -2 | nt | nt | nt
CN(C)/N=C/C=C1\CCC/C(=C/c2cccs2)C1=O | -1 | 0 | 6 | 15 | 34 | 49* | 56* | 66*
CC(C)(C)NC(=O)NC(=O)CSc1ccc(S(=O)(=O)N2CCCCC2)cn1 | 4 | 0 | -4 | -1 | -3 | nt | nt | nt
Cc1ccc(-c2ccc(/C=C/C(=O)c3ccccc3)o2)cc1 | -5 | 0 | -4 | -7 | 16 | 48* | 77* | 84*
Cc1ccc(-c2ccc(/C=C3\SC(N4CCOCC4)=NC3=O)o2)cc1 | -5 | 0 | 6 | 12 | 51* | 48* | 52* | 62*
Nc1ccc(CSc2ccc(Cl)cc2)cc1 | 3 | -2 | -1 | -6 | 0 | -13 | nt | nt
CCCCn1c(-c2csc(CC)c2)n[nH]c1=S | -9 | -1 | 4 | -5 | 1 | 0 | nt | nt
COc1ccc(/C=N/n2c(C)nc3sc(C)c(C)c3c2=O)cc1 | nt | 0 | 8 | 2 | -4 | -7 | nt | nt
O=C(Nc1cccc(NC(=O)c2cccc([N+](=O)[O-])c2)n1)c1cccc([N+](=O)[O-])c1 | 1 | 0 | 1 | 3 | -1 | -3 | nt | nt
COc1ccc(C(=O)/C=C/c2ccccc2)c(OC)c1 | 1 | -1 | 0 | 13 | -2 | 0 | nt | nt
N#CC1=C(N)SC(N)=C(C#N)C1c1cccc(Oc2ccccc2)c1 | -7 | -1 | 1 | 39 | 136 | 111* | 54* | 69*
